≈ marks a conversion by molar mass, not a printed value.
Tests used:
[1] = tested on: Mycobacterium tuberculosis; assay: Antitubercular activity against Mycobacterium tuberculosis measured after 48 hrs by luminescence based serial dilution method; type: functional
[2] = target: T1, Enoyl-[acyl-carrier-protein] reductase [NADH] (Mycobacterium tuberculosis, UniProt P9WGR1); assay: Inhibition of recombinant Mycobacterium tuberculosis InhA expressed in Escherichia coli […] pLysS using trans-2-decenoyl-N-acetylcysteamine as substrate by spectrophotometric method
T1 sequence (P9WGR1 whole entry): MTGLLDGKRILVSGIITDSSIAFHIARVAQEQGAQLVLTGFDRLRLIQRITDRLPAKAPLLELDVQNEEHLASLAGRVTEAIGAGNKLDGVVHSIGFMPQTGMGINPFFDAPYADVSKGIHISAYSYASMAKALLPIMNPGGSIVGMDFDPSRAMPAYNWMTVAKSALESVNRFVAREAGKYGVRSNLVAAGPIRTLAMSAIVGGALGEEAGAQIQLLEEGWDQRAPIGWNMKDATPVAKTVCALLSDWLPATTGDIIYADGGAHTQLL

[3] = tested on: Pseudomonas aeruginosa; assay: Antimicrobial activity against Pseudomonas aeruginosa […] measured after 48 hrs by p-iodonitrotetrazolium violet dye based serial dilution test; type: functional
[4] = Cytotoxicity against HEK293 cells after 48 hrs by MTT assay; type: cell-based; details: human, read-out: MIC
[5] = tested on: Staphylococcus aureus; assay: Antimicrobial activity against […] Staphylococcus aureus ATCC 29213 measured after 48 hrs; type: functional; details: ATCC 29213, 48 h
Outline: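 Brucella broth with 10% heat-inactivated horse serum. Inoculum of 1×10^5 bacteria per well, exposed to a range of compound concentrations at 37 °C for 48 h. Absorbance read at 590 nm. Drug-free wells served as growth control and medium-only wells as blank. MIC is the concentration giving 80% growth inhibition.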

[6] = tested on: Staphylococcus aureus; assay: Antimicrobial activity against methicillin-sensitive Staphylococcus aureus ATCC 25923 measured after 48 hrs; type: functional; details: ATCC 25923, 48 h
Outline: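 Brucella broth with 10% heat-inactivated horse serum. Inoculum of 1×10^5 bacteria per well, exposed to a range of compound concentrations for 48 h at 37 °C. Read as absorbance at 590 nm, with compound-free wells as control and medium-only wells as blank. Percent growth inhibition was calculated, and the concentration giving 80% inhibition was taken as the MIC.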

[7] = target: T2, 3-oxoacyl-[acyl-carrier-protein] synthase 3 (Escherichia coli, UniProt C3TDZ2); assay: Inhibition of Escherichia coli KAS3 expressed in Escherichia coli BL21(DE3)
T2 sequence (C3TDZ2 whole entry): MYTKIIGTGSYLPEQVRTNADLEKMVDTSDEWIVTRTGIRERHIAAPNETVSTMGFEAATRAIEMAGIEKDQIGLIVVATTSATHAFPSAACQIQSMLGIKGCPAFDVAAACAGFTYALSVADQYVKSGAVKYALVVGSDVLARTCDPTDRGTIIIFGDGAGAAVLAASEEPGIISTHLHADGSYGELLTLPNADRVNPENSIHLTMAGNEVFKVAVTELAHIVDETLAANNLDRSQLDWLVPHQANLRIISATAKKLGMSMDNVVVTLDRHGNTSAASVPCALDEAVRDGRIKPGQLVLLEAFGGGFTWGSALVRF

[8] = target: DNA gyrase (Escherichia coli, UniProt P0AES4+P0AES6); assay: Inhibition of Escherichia coli DNA gyrase assessed as reduction in enzyme-mediated supercoiling of relaxed pBR322 DNA measured after 60 mins by electrophoresis method; type: protein-complex assay

Compound	MIC [1] [µM]	IC50 [2] [µM]	MIC [3] [µM]	MCC at 48 h [4] [µM]	MIC [5] [µM]	MIC [6] [µM]	IC50 [7] [µM]	IC50 [8] [µM]
COc1ccc(C(=O)CN2C(=O)/C(=C\c3ccccc3OC)SC2=S)cc1	9.27 (≈ 3.7 µg/mL)	16.8						
COc1ccccc1/C=C1/SC(=S)N(CC(=O)c2ccccc2)C1=O	30.4 (≈ 11.2 µg/mL)	28.1						
CC(=O)Nc1ccc(/C=C2/SC(=S)N(CC(=O)c3ccccc3)C2=O)cc1	3.18 (≈ 1.26 µg/mL)	11.6						
O=C(CN1C(=O)/C(=C\c2ccc(F)cc2)SC1=S)c1ccccc1	57.4 (≈ 20.5 µg/mL)	55						
O=C(CN1C(=O)/C(=C\c2ccc(Cl)cc2)SC1=S)c1ccccc1	48.2 (≈ 18 µg/mL)	50.1						
O=C(CN1C(=O)/C(=C\c2ccccc2)SC1=S)c1ccccc1	32.3 (≈ 11 µg/mL)	40.2						
O=C(CN1C(=O)/C(=C\c2ccc([N+](=O)[O-])cc2)SC1=S)c1ccccc1	36.5 (≈ 14 µg/mL)	43.5						
COc1ccc(/C=C2/SC(=S)N(CC(=O)c3ccccc3)C2=O)cc1	2.95 (≈ 1.09 µg/mL)	8.24	4.83 (≈ 1.78 µg/mL)	167	4.15 (≈ 1.53 µg/mL)	4.28 (≈ 1.58 µg/mL)		
O=C(CN1C(=O)/C(=C\c2ccc(Br)cc2)SC1=S)c1ccccc1	21.1 (≈ 8.83 µg/mL)	23.9						
COc1cc(/C=C2/SC(=S)N(CC(=O)c3ccccc3)C2=O)cc(OC)c1OC	0.38 (≈ 0.163 µg/mL)	3.12	5.41 (≈ 2.32 µg/mL)	> 200	7.2 (≈ 3.09 µg/mL)	4.61 (≈ 1.98 µg/mL)	780	> 1000
COc1ccc(C(=O)CN2C(=O)/C(=C\c3ccccc3Cl)SC2=S)cc1	7.83 (≈ 3.16 µg/mL)	15.3						
COc1ccc(C(=O)CN2C(=O)/C(=C\c3ccc(Br)cc3)SC2=S)cc1	4.04 (≈ 1.81 µg/mL)	12.1						
O=C(CN1C(=O)/C(=C\c2ccc(O)cc2)SC1=S)c1ccccc1	33.1 (≈ 11.8 µg/mL)	35.3						
O=C(CN1C(=O)/C(=C\c2ccccc2Cl)SC1=S)c1ccccc1	25.5 (≈ 9.53 µg/mL)	25.8						
O=C(CN1C(=O)/C(=C\c2cccc(Cl)c2)SC1=S)c1ccccc1	40.9 (≈ 15.3 µg/mL)	47.3						
CN(C)c1ccc(/C=C2/SC(=S)N(CC(=O)c3ccccc3)C2=O)cc1	12.6 (≈ 4.82 µg/mL)	17.4						
COc1ccc(C(=O)CN2C(=O)/C(=C\c3ccc(F)cc3)SC2=S)cc1	17.8 (≈ 6.9 µg/mL)	20.1						
COc1cccc(/C=C2/SC(=S)N(CC(=O)c3ccccc3)C2=O)c1	20.5 (≈ 7.57 µg/mL)	22.6						
Cc1ccc(/C=C2/SC(=S)N(CC(=O)c3ccccc3)C2=O)cc1	15.1 (≈ 5.34 µg/mL)	17.5						
COc1ccc(C(=O)CN2C(=O)/C(=C\c3cccc(Cl)c3)SC2=S)cc1	2.02 (≈ 0.816 µg/mL)	7.84	5.05 (≈ 2.04 µg/mL)	> 200	3.88 (≈ 1.57 µg/mL)	2.16 (≈ 0.872 µg/mL)		
COc1ccc(C(=O)CN2C(=O)/C(=C\c3cc(OC)c(OC)c(OC)c3)SC2=S)cc1	0.29 (≈ 0.133 µg/mL)	2.55	0.95 (≈ 0.437 µg/mL)	> 200	1.54 (≈ 0.708 µg/mL)	1.24 (≈ 0.57 µg/mL)	900	> 1000
COc1ccc(C(=O)CN2C(=O)/C(=C\c3ccc(C)cc3)SC2=S)cc1	0.49 (≈ 0.188 µg/mL)	5.02	8.12 (≈ 3.11 µg/mL)	195	10.2 (≈ 3.91 µg/mL)	6.15 (≈ 2.36 µg/mL)		
COc1ccc(C(=O)CN2C(=O)/C(=C\c3ccc(Cl)cc3)SC2=S)cc1	8.62 (≈ 3.48 µg/mL)	16.5						
CC(/C=C1\SC(=S)N(CC(=O)O)C1=O)=C\c1ccccc1	> 200	> 200						
NNC(=O)c1ccncc1 [ISONIAZID]	0.58 (≈ 0.0795 µg/mL)	8.29	2.85 (≈ 0.391 µg/mL)	120	1.42 (≈ 0.195 µg/mL)	1.26 (≈ 0.173 µg/mL)	> 1000	> 1000
Oc1cc(Cl)ccc1Oc1ccc(Cl)cc1Cl [TRICLOSAN]	8.65 (≈ 2.5 µg/mL)		1.25 (≈ 0.362 µg/mL)	20.5	0.68 (≈ 0.197 µg/mL)	0.39 (≈ 0.113 µg/mL)	850	> 1000

— ChEMBL document CHEMBL4480441, “Discovery and development of novel rhodanine derivatives targeting enoyl-acyl carrier protein reductase” (Bioorg Med Chem, 2019)
